Source: article PMC6397674 (Clinical cancer research : an official journal of the …, 2018)

How the values were obtained:
[1] = test system: murine genetically engineered T-ALL and human T-ALL cell lines such as MOLT4, Jurkat, HPB-ALL and KARPAS45; conditions: cited from earlier work
Jurkat cells = assay: Systemic T-ALL, tail-vein injection of luciferase-expressing Jurkat cells; assay type: in vivo, NOD/SCID mice; conditions: S2157 50 mg/kg, OG-L002 12.5 mg/kg (its MTD), twice a week for 3 weeks
T-ALL cell lines = assay type: cell-based, human; conditions: read-out: IC50 values, 72 hours of culture
In short: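 Human T-ALL cell lines (CEM, Jurkat, MOLT4, Loucy, PEER) were cultured with a range of test compound concentrations for 72 hours. IC50 was calculated from the dose-response curves. Values are means ± S.D. of three independent experiments, compared by one-way ANOVA with Tukey's multiple comparison test.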

[2] = for changes in complete blood count, liver and kidney functions, histopathological examination of some organs: NOD/SCID mice treated with up to 150 mg/kg
MOLT4 cells [3] = assay type: in vivo, NOD/SCID mice; conditions: for effect on CNS leukemia: murine xenotransplant model, histopathological examination / imaging
[4] = test system: CD34-positive normal hematopoietic progenitor cells; assay: Viability of CD34-positive normal bone marrow progenitor cells; assay type: cell-based; conditions: 72 hours, with stem cell factor and thrombopoietin
In short: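 Purchased CD34-positive normal bone marrow progenitor cells were cultured with stem cell factor and thrombopoietin, without or with various concentrations of test compound, for 72 hours. Jurkat cells were treated in parallel as a control. Viability was measured by MTT reduction as a percentage of untreated controls. Values are mean ± S.D. of three independent experiments, compared by one-way ANOVA with Bonferroni post-hoc test.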

T-ALL cells = assay: Subcutaneous T-ALL xenograft; assay type: in vivo, NOD/SCID mice; conditions: for side effects / size of subcutaneous tumors: intraperitoneal injection at 50 mg/kg, 3 times a week
[5] = test system: ZEB2-positive ETP-ALL cell lines such as Loucy and PEER; assay: Efficacy in relation to ZEB2 expression in T-ALL and ETP-ALL cell lines; assay type: cell-based, human
MOLT4 cells [6] = assay: Isobologram / combination index analysis with anti-leukemic drugs; assay type: cell-based, human; conditions: 72 hours
In short: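 MOLT4 cells exposed to each of several anti-leukemia drugs, without or with the test compound, for 72 h to generate dose-response curves for each combination. Combination index calculated by the Chou–Talalay method; CI <1.0 taken as synergism. Mean ± S.D. from three independent experiments.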

[7] = test system: mitogen-activated normal T-lymphocytes; assay: Viability of mitogen-activated normal T-lymphocytes; assay type: cell-based
[8] = Pharmacokinetic study, plasma and brain concentrations by LC-MS/MS; assay type: in vivo, NOD/SCID mice; conditions: for Brain/Plasma ratio / AUC / Brain concentration at 0.5 h / Plasma concentration at 0.5 h / T1/2 / nAUC (dose-normalized AUC): NOD.CB17-PrkdcSCID/J mice, single intraperitoneal injection, 50 mg/kg, n = 3; for Brain/Plasma ratio: 0.5 h
primary T-ALL cells = assay: Combination with anti-leukemic drugs in primary T-ALL cells; assay type: cell-based, human
T-ALL = conditions: read-out: IC50 values; cited from earlier work
[9] = single intraperitoneal injection at 50 mg/kg, NOD/SCID and ICR mice

Row | SMILES | anti-leukemic activity in Jurkat-transplanted mice (Jurkat cells) | IC50 (T-ALL cell lines) | effect on CNS leukemia (MOLT4 cells [3]) | viability of CD34-positive normal hematopoietic progenitor cells [4] | side effects (T-ALL cells) | size of subcutaneous tumors (T-ALL cells) | efficacy in ZEB2-positive ETP-ALL cell lines [5] | combined effect with L-asparaginase (MOLT4 cells [6]) | combined effect with dexamethasone (MOLT4 cells [6]) | viability of mitogen-activated normal T-lymphocytes [7] | Brain/Plasma ratio [8] | AUC [8] | Brain concentration at 0.5 h [8] | Plasma concentration at 0.5 h [8] | T1/2 [8] | nAUC (dose-normalized AUC) [8] | changes in complete blood count, liver and kidney functions, histopathological examination of some organs [2] | further results
1 | O=C(O)c1ccc(CN2CCC(CN[C@@H]3C[C@H]3c3ccccc3)CC2)cc1 [GSK2879552] |  |  |  |  |  |  |  |  |  |  |  |  |  |  |  |  |  | pro-apoptotic activity [1]: failed to show pro-apoptotic activity
2 | N[C@H]1C[C@@H]1c1ccc(-c2cccc(O)c2)cc1 [OG-L002, reference compound] | failed to show anti-leukemic activity | ≥ 20 µM |  |  |  |  |  |  |  |  |  |  |  |  |  |  |  | maximum tolerated dose (MTD) ([2]; NOD/SCID mice, intraperitoneal injection): 12.5 mg/kg; dose after which recipients died immediately ([2]; NOD/SCID mice, intraperitoneal injection, unknown causes): ≥ 25 mg/kg
3 | N[C@@H]1C[C@H]1c1cc(F)cc(F)c1OCc1ccccc1 [S2101] |  | ≥ 20 µM |  |  |  |  |  |  |  |  |  |  |  |  |  |  |  | 
4 | Cl.N[C@H]1CCN(C(=O)CN[C@@H]2C[C@H]2c2cc(F)cc(F)c2OCc2ccccc2)C1 [S2116] |  |  | failed to eradicate CNS disease | did not affect the viability | negligible side effects, such as moderate leukocytosis and thrombocytopenia without bleeding tendency | less than 20 % of that in the untreated control | relatively ineffective | synergistic | additive | modestly inhibited | 0.17 ± 0.03 | 41.78 ± 8.66 µM·h | 1.35 ± 0.39 µmol/kg | 8.17 ± 2.80 µM | 10.88 ± 2.97 h | 0.84 ± 0.17 µM·h | no obvious changes were observed | overall survival of MOLT4-inoculated mice (T-ALL cells; MOLT4-inoculated NOD/SCID mice): significantly prolonged; combined effect with cytosine arabinoside (MOLT4 cells [6]): additive
5 | CN1CCN(C(=O)CN[C@@H]2C[C@H]2c2cc(F)cc(F)c2OCc2ccccc2)CC1.Cl [S2157] | therapeutic benefit of S2157 including the eradication of CNS disease |  | CNS leukemia nearly disappeared | did not affect the viability | negligible side effects, such as moderate leukocytosis and thrombocytopenia without bleeding tendency | less than 20 % of that in the untreated control | relatively ineffective | synergistic | synergistic | modestly inhibited | 13.0 ± 6.26 | 5.75 ± 3.67 µM·h | 64.0 ± 3.46 µmol/kg | 5.71 ± 2.47 µM | 0.88 ± 0.04 h | 0.11 ± 0.07 µM·h | no obvious changes were observed | hazard ratio against untreated mice, single agent (MOLT4 cells [3]; 50 mg/kg ip twice a week, log-rank test, P = 0.0246): 0.2371; hazard ratio against untreated control, combination with dexamethasone (MOLT4 cells [3]; S2157 50 mg/kg ip twice a week plus dexamethasone 10 mg/kg ip 5 times a week): 0.1787; neurotoxicity (MOLT4 cells [3]; murine xenografts): without detectable neurotoxicity; growth of MOLT4 cells (bioluminescence) (MOLT4 cells [3]; twice-per-week injection at either 30 mg/kg or 50 mg/kg): almost completely suppressed the growth of MOLT4 cells in most but not all mice; combined effect with L-asparaginase (primary T-ALL cells): synergy; combined effect with dexamethasone (primary T-ALL cells): synergy; combined effect with 4-hydroxycyclophosphamide (4-OHCY) (MOLT4 cells [6]): additive; combined effect with bortezomib (MOLT4 cells [6]): additive; brain/plasma concentration ratio relative to S2116 [8, 9]: > 75 fold; maximal brain concentration relative to S2116 [8, 9]: approximately 50 fold
6 | Cn1cc(C(=O)Nc2ccc([C@@H]3C[C@H]3NCC3CC3)cc2)cn1 [T-3775440] |  |  |  |  |  |  |  |  |  |  |  |  |  |  |  |  |  | IC50 (T-ALL): > 10 µM
